In ChEMBL document CHEMBL1153932, “Hybrid alpha-bromoacryloylamido chalcones. Design, synthesis and biological evaluation” (Bioorg Med Chem Lett, 2009):
Active and inactive are the calls of the source. The calls are words filed in the database; no cut-off is given here.

Experiments:
K562 [1] = experiment: Cell cycle arrest in human K562 cells assessed as accumulation at subG1 phase at IC75 after 72 hrs using propidium iodide staining by flow cytometry; assay type: functional
In short: (§1)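 K562 cells were cultured 72 h with or without compound, then stained with propidium iodide and analysed by flow cytometry. The proportions of cells in sub-G1, G0–G1, S and G2-M were read from DNA histograms and compared with untreated controls.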

FM3A = experiment: Antiproliferative activity against mouse FM3A cells after 48 hrs by Coulter counting analysis; assay type: functional, cell-based
[2] = Solubility of the compound; assay type: physicochemical
K562 [3] = experiment: Cell cycle arrest in human K562 cells assessed as accumulation at G0-G1 phase at IC75 after 72 hrs using propidium iodide staining by flow cytometry; assay type: functional; in short: as §1
L1210 = experiment: Antiproliferative activity against mouse L1210 cells after 48 hrs by Coulter counting analysis; assay type: functional, cell-based; conditions: L1210, 48 h
K562 [4] = experiment: Antiproliferative activity against human K562 cells after 48 hrs by Coulter counting analysis; assay type: functional, cell-based; conditions: K562, 48 h
[5] = Inhibition of bovine brain tubulin polymerization; set-up: species or system Bos taurus
HeLa = experiment: Antiproliferative activity against human HeLa cells after 48 hrs by Coulter counting analysis; assay type: functional, cell-based
MOLT-4 = experiment: Antiproliferative activity against human MOLT4 cells after 48 hrs by Coulter counting analysis; assay type: functional, cell-based; conditions: MOLT-4, 48 h
K562 [6] = experiment: Cell cycle arrest in human K562 cells assessed as accumulation at G2-M phase at IC75 after 72 hrs using propidium iodide staining by flow cytometry; assay type: functional; in short: as §1
CCRF-CEM = experiment: Antiproliferative activity against human CEM cells after 48 hrs by Coulter counting analysis; assay type: cell-based
K562 [7] = experiment: Induction of apoptosis in human K562 cells assessed as phosphatidylserine externalization at 0.2 uM after 3 days using annexin-V-FITC staining by flow cytometry; assay type: functional, cell-based
K562 [8] = experiment: Cell cycle arrest in human K562 cells assessed as accumulation at S phase at IC75 after 72 hrs using propidium iodide staining by flow cytometry; assay type: functional; in short: as §1
K562 [9] = experiment: Induction of apoptosis in human K562 cells assessed as caspase 3 activation at 1.25 uM after 48 hrs by flow cytometry; assay type: functional, cell-based
In short: (§2)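 K562 cells were treated with compound for 24 h and 48 h, then harvested. Cells were stained with a FITC-conjugated monoclonal antibody against the active fragment of human caspase-3 and analysed by flow cytometry against untreated controls.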

K562 [10] = experiment: Induction of apoptosis in human K562 cells assessed as caspase 3 activation at 0.6 uM after 24 hrs by flow cytometry; assay type: functional, cell-based; in short: as §2
K562 [11] = experiment: Induction of apoptosis in human K562 cells assessed as increase in mitochondrial mass at […] after 48 hrs using 10-N-nonyl acridine orange staining by flow cytometry; assay type: functional, cell-based
K562 [12] = experiment: Induction of apoptosis in human K562 cells assessed as caspase 3 activation at 1.25 uM after 24 hrs by flow cytometry; assay type: functional, cell-based; in short: as §2
K562 [13] = experiment: Induction of apoptosis in human K562 cells assessed as caspase 3 activation at 0.6 uM after 48 hrs by flow cytometry; assay type: functional, cell-based; in short: as §2
K562 [14] = experiment: Induction of apoptosis in human K562 cells assessed as phosphatidylserine externalization up to 3 uM after 48 hrs using annexin-V-FITC staining by flow cytometry; assay type: functional, cell-based
K562 [15] = experiment: Induction of apoptosis in human K562 cells assessed as phosphatidylserine externalization up to 3 uM after 24 hrs using annexin-V-FITC staining by flow cytometry; assay type: functional, cell-based

Row | SMILES | Activity (K562 [1]) | IC50 (FM3A) | solubility [2] | Activity (K562 [3]) | IC50 (L1210) | IC75 (K562 [4]) | IC50 [5] | IC50 (HeLa) | IC50 (MOLT-4) | Activity (K562 [6]) | IC50 (CCRF-CEM) | Activity (K562 [8]) | also measured
1 | C=C(Br)C(=O)Nc1ccc(C(=O)/C=C/c2ccc(OC)c(OC)c2OC)cc1 | 57.8% | 0.53 µM | Insoluble | 13.7% | 0.63 µM | 0.71 µM | > 40 µM | 0.51 µM | 0.68 µM | 13.6% | 0.84 µM | 14.9% | IC50 (K562 [4]): 0.2 µM; Activity (K562 [7]): Active
2 | C=C(Br)C(=O)Nc1ccc(/C=C/C(=O)c2ccc(OCC)cc2)cc1 | 52.3% | 0.68 µM | Insoluble | 16.5% | 0.24 µM | 0.85 µM | > 40 µM | 0.75 µM | 0.61 µM | 11.6% | 0.75 µM | 19.6% | Activity (K562 [9]): Active; Activity (K562 [10]): Active; Activity (K562 [11]): Active; Activity (K562 [12]): Active; Activity (K562 [13]): Active
3 | C=C(Br)C(=O)Nc1ccc(C(=O)/C=C/c2ccc(N(C)C)cc2)cc1 |  | 2.8 µM |  |  | 1.9 µM |  |  | 0.61 µM | 1.3 µM |  | 1.5 µM |  | Activity (K562 [14]): Active; Activity (K562 [15]): Active
